Tested on: CCRF-CEM
Assay: Cytotoxicity against chemosensitive CEM-T lymphoblastc leukemia cell line.
Assay type: functional, Homo sapiens
Method in brief: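 Cells were kept in DMEM/RPMI 1640 with 10% fetal calf serum, 2 mM glutamine and antibiotics. They were seeded at 2500–30 000 cells/well according to growth characteristics and preincubated 24 h at 37 °C, 5% CO2. Four-fold compound dilutions were tested in duplicate for 72 h. MTT was then added for 1–4 h, the formazan was dissolved in 10% SDS (pH 5.5) overnight, and OD was read at 540 nm. Survival was taken relative to mean control, and TCS50 was derived from dose–response curves.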

SMILES	TCS50 [µM]
COC(=O)[C@@]1(CC(=O)C(=O)C(C)C)CC[C@]2(C)[C@H](CC[C@@H]3[C@@]4(C)CC[C@H](OC(C)=O)C(C)(C)[C@@H]4CC[C@]32C)C1=O	107
CC(=O)OC[C@@]12CC[C@]3(C)[C@H](CC[C@@H]4[C@@]5(C)CC[C@H](OC(C)=O)C(C)(C)[C@@H]5CC[C@]43C)C1=C(C(C)C)C(=O)OC2=O	>250
CC(=O)OCOC(=O)[C@@]12CC[C@]3(C)[C@H](CC[C@@H]4[C@@]5(C)CC[C@H](OC(C)=O)C(C)(C)[C@@H]5CC[C@]43C)C1=C(C(C)C)C(=O)C2	>250
C=C1CC[C@]2(C)[C@H](CC[C@@H]3[C@@]4(C)CC[C@H](OC(C)=O)C(C)(C)[C@@H]4CC[C@]32C)C1=O	>250
CC(=O)OCOC(=O)[C@@]1(CC(=O)C(=O)C(C)C)CC[C@]2(C)[C@H](CC[C@@H]3[C@@]4(C)CC[C@H](OC(C)=O)C(C)(C)[C@@H]4CC[C@]32C)C1=O	18
CC(=O)O[C@H]1CC[C@]2(C)[C@H]3CC[C@H](C(=O)OCOC(=O)C(C)(C)C)[C@@](C)(CCC(=O)OCOC(=O)C(C)(C)C)[C@]3(C)CC[C@H]2C1(C)C	>250
CC(=O)O[C@H]1CC[C@]2(C)[C@H]3CC[C@@H]4C5=C(C(C)C)C(=O)C[C@]5(CO)CC[C@@]4(C)[C@]3(C)CC[C@H]2C1(C)C	232
CC(=O)OC[C@@]12CC[C@]3(C)[C@H](CC[C@@H]4[C@@]5(C)CC[C@H](OC(C)=O)C(C)(C)[C@@H]5CC[C@]43C)C1=C(C(C)C)C(=O)C2=O	66
CC(=O)OCOC(=O)[C@]1(COC(C)=O)CC[C@]2(C)[C@H](CC[C@@H]3[C@@]4(C)CC[C@H](OC(C)=O)C(C)(C)[C@@H]4CC[C@]32C)C1=O	86
CC(=O)O[C@H]1CC[C@]2(C)[C@H]3CC[C@@H]4C(=O)CCC[C@@]4(C)[C@]3(C)CC[C@H]2C1(C)C	>250
CC(=O)OC[C@@]1(C(=O)C(=O)C(=O)C(C)C)CC[C@]2(C)[C@H](CC[C@@H]3[C@@]4(C)CC[C@H](OC(C)=O)C(C)(C)[C@@H]4CC[C@]32C)C1=O	71
CC(=O)O[C@H]1CC[C@]2(C)[C@H]3CC[C@@H]4C(=O)[C@@](CC(=O)C(=O)C(C)C)(C(=O)OCOC(=O)C(C)(C)C)CC[C@@]4(C)[C@]3(C)CC[C@H]2C1(C)C	>250
CC(=O)O[C@H]1CC[C@]2(C)[C@H]3CC[C@@H]4C5=C(C(C)C)C(=O)C[C@]5(C(=O)OCOC(=O)C(C)(C)C)CC[C@@]4(C)[C@]3(C)CC[C@H]2C1(C)C	62.7
